According to ChEMBL document CHEMBL3877293, “Synthesis and Antineoplastic Evaluation of Novel Unsymmetrical 1,3,4-Oxadiazoles” (J Med Chem, 2016):
The source made the active and inactive calls. The rule behind the calls is not given here.

Legend:
[1] = Antiproliferative activity against human Kelly cells after 72 hrs by XTT assay; assay type: functional, cell-based
How it was run: (§1)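 Cells plated at 1500–2000 per well by doubling time, treated after 24 h with a concentration series in six triplicate wells, and incubated 72 h without a medium change. XTT reagent was then added for 4 h at 37 °C and absorbance read at 490 nm. IC50 is the concentration halving absorbance versus untreated cells. Experiments run in triplicate.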

MCF7 = assay: Selectivity ratio of IC50 for human MCF7 cells to IC50 for human T98G cells; assay type: functional
How it was run: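 XTT viability: 1500–2000 cells/well plated by doubling time; compounds added after 24 h, then 72 h further culture without medium change. XTT reagent 4 h at 37 °C, absorbance read at 490 nm. IC50 is the concentration halving absorbance versus untreated cells; triplicate experiments. Ratio is MCF7 IC50 divided by IC50 in the named line.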

[2] = Antiproliferative activity against human MCF7 cells at 0.5 uM after 72 hrs in presence of 5 uM BCRP inhibitor harmine by XTT assay relative to control; assay type: functional
How it was run: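 Mcf7 cells treated after 24 h for 72 h at 37 °C, 5% CO2 with test compound at 0.5 μM alone or combined with harmine (1, 3, 5 μM) or reversan (5, 15, 25 μM). XTT was added for 4 h at 37 °C, absorbance read at 490 nm, and viability compared with control.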

[3] = Cell cycle arrest in human HeLa cells assessed as G2/M phase accumulation at 1 uM after 8 hrs by propidium iodide staining based flow cytometry (reference value: 18.1%); assay type: functional
[4] = Cell cycle arrest in human MCF7 cells assessed as S phase accumulation at 1 uM after 144 hrs by propidium iodide staining based flow cytometry (reference value: 17.8%); assay type: functional
[5] = Cell cycle arrest in human MCF7 cells assessed as G2/M phase accumulation at 1 uM after 144 hrs by propidium iodide staining based flow cytometry (reference value: 16.3%); assay type: functional
[6] = Cell cycle arrest in human NCI-H1299 cells assessed as G1 phase accumulation at 1 uM after 24 hrs by propidium iodide staining based flow cytometry (reference value: 61.2 +/- 1.69%); assay type: functional
[7] = Cell cycle arrest in human NCI-H1299 cells assessed as G1 phase accumulation at 1 uM after 48 hrs by propidium iodide staining based flow cytometry (reference value: 81%); assay type: functional
[8] = Cell cycle arrest in human NCI-H1299 cells assessed as S phase accumulation at 1 uM after 48 hrs by propidium iodide staining based flow cytometry (reference value: 7.2%); assay type: functional
[9] = Cell cycle arrest in human RD cells assessed as subG1 phase accumulation at 1 uM after 24 hrs by propidium iodide staining based flow cytometry relative to DMSO control; assay type: functional
[10] = Cell cycle arrest in human RD cells assessed as G1 phase accumulation at 1 uM after 24 hrs by propidium iodide staining based flow cytometry (reference value: 56.7 +/- 1.48%); assay type: functional
[11] = Cell cycle arrest in human RD cells assessed as G2/M phase accumulation at 1 uM after 24 hrs by propidium iodide staining based flow cytometry (reference value: 28.9 +/- 1.93%); assay type: functional
[12] = Cell cycle arrest in human T98G cells assessed as subG1 phase accumulation at 1 uM after 24 hrs by propidium iodide staining based flow cytometry relative to DMSO control; assay type: functional
[13] = Cell cycle arrest in human T98G cells assessed as G1 phase accumulation at 1 uM after 24 hrs by propidium iodide staining based flow cytometry (reference value: 86.1 +/- 1.29%); assay type: functional
[14] = Cell cycle arrest in human T98G cells assessed as S phase accumulation at 1 uM after 24 hrs by propidium iodide staining based flow cytometry (reference value: 5.1 +/- 0.82%); assay type: functional
[15] = Cell cycle arrest in human SH-SY5Y cells assessed as G2/M phase accumulation at 1 uM after 24 hrs by propidium iodide staining based flow cytometry (reference value: 26.2 +/- 1.27%); assay type: functional
[16] = Cell cycle arrest in human Kelly cells assessed as G1 phase accumulation at 1 uM after 24 hrs by propidium iodide staining based flow cytometry (reference value: 65.9 +/- 1.87%); assay type: functional
[17] = Cell cycle arrest in human Kelly cells assessed as G2/M phase accumulation at 1 uM after 24 hrs by propidium iodide staining based flow cytometry (reference value: 18 +/- 1.28%); assay type: functional
[18] = Cell cycle arrest in human LAN1 cells assessed as S phase accumulation at 1 uM after 24 hrs by propidium iodide staining based flow cytometry (reference value: 23.5 +/- 1.32%); assay type: functional
[19] = Cell cycle arrest in human PC3 cells assessed as G1 phase accumulation at 1 uM after 24 hrs by propidium iodide staining based flow cytometry (reference value: 67 +/- 1.47%); assay type: functional; conditions: PC-3
[20] = Cell cycle arrest in human MCF7 cells assessed as G1 phase accumulation at 1 uM treated for 24 hrs followed by compound washout measured after 24 hrs by propidium iodide staining based flow cytometry (reference value: 61.4%); assay type: functional
[21] = Cell cycle arrest in human MCF7 cells assessed as S phase accumulation at 1 uM treated for 24 hrs followed by compound washout measured after 24 hrs by propidium iodide staining based flow cytometry (reference value: 12.2%); assay type: functional
[22] = Cell cycle arrest in human NB-1 cells assessed as S phase accumulation at 1 uM after 48 hrs by propidium iodide staining based flow cytometry (reference value: 1.7%); conditions: nb1, 48 h
[23] = Cell cycle arrest in human NB-1 cells assessed as S phase accumulation at 1 uM after 72 hrs by propidium iodide staining based flow cytometry (reference value: 2.5%); conditions: nb1, 72 h
[24] = Disruption of beta-tubulin network in human MCF7 cells assessed as uneven distribution around nuclei at 1 uM after 24 hrs by DAPI staining based immunofluorescence microscopic analysis; assay type: cell-based
How it was run: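 Cells seeded on glass coverslips (1 x 10^5/well), treated 24 h, fixed in 4% paraformaldehyde 15 min, permeabilized with 0.5% Triton X-100, blocked in 5% BSA/PBS, stained overnight at 4 °C with anti-β-tubulin (1:200) then fluorescent secondary antibody; nuclei counterstained with DAPI; microtubule organization and nuclear morphology examined by fluorescence microscopy.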

A549 = assay: Induction of apoptosis in human A549 cells assessed as early apoptotic cells at 5 uM after 72 hrs by Annexin-V FITC/propidium iodide staining based flow cytometry (reference value: 1.3%); assay type: functional
[25] = Induction of apoptosis in human NB1 hTERT cells assessed as late apoptotic cells at 5 uM after 72 hrs by Annexin-V FITC/propidium iodide staining based flow cytometry (reference value: 4.6%); assay type: functional
[26] = Induction of apoptosis in human NB1 hTERT cells assessed as necrotic cells at 5 uM after 72 hrs by Annexin-V FITC/propidium iodide staining based flow cytometry (reference value: 1.6%); assay type: functional
[27] = Antiproliferative activity against human NB-1 cells after 72 hrs by XTT assay; assay type: cell-based; conditions: NB1, 72 h; how it was run: as §1
[28] = Antiproliferative activity against human NB1 hTERT cells after 72 hrs by XTT assay; assay type: functional, cell-based; how it was run: as §1
[29] = Cell cycle arrest in human NB1 hTERT cells assessed as sub G1 phase accumulation at 1 uM after 72 hrs by propidium iodide staining based flow cytometry relative to control; assay type: functional

In the case of Cc1[nH]c2c(c1-c1nnc(-c3ccccc3)o1)Cc1ccccc1-2, the IC50 [1] is reported as 250 nM, the “Ratio IC50” value (MCF7) is reported as 28 - 34 and the Activity [2] is reported as 40%. The Activity [3] was 45.3%, the Activity [4] was 5.6% and the Activity [5] was 79.9%. It also gave an Activity [6] of 17.8%, an Activity [7] of 34.3% and an Activity [8] of 9.7%. The Activity [9] was 6.1%, the Activity [10] was 36.9% and the Activity [11] was 46.4%. For the same compound, the Activity [12] was 16.8%, the Activity [13] was 11.1% and the Activity [14] was 6.2%. For the same compound, the Activity [15] was 43.9%, the Activity [16] was 34.3% and the Activity [17] was 42.9%. It also gave an Activity [18] of 5.6%, an Activity [19] of 23.3% and an Activity [20] of 56.8%. The Activity [21] was 11.6%, the Activity [22] was 2.4% and the Activity [23] was 4.3%. For the same compound, the Activity [24] was “Active”, the Activity (A549) was 11% and the Activity [25] was 13.2%. For the same compound, the Activity [26] was 2.1%, the IC50 [27] was 1300 nM and the IC50 [28] was 130 nM. For the same compound, the Activity [29] was 25.3%.
